# How the values were obtained:
# [1] = Cmax in Swiss albino mouse at 1 mg/kg, iv measured upto 24 hrs by LC/MS/MS analysis; assay type: ADME, organism-based; conditions: in vivo
# Method in brief: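 Male Swiss albino mice. […] Blood was taken into K2EDTA from three mice per time point, from 0 to 24 h. Plasma was precipitated with acetonitrile and analysed by LC/MS/MS (LLOQ 1.138 ng/mL).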
# RAW = assay: Inhibition of LPS induced p105 phosphorylation in mouse RAW cells preincubated for 1 hr followed by LPS stimulation and measured after 30 mins by Western blot analysis; assay type: functional, cell-based; conditions: dose 0.01-10 µM
# [2] = biological target: Cyclin-dependent kinase 5 (Homo sapiens) (UniProt Q00535); assay: Inhibition of CDK5 (unknown origin) at 10 uM by Ambit Kinomescan binding assay relative to control
# Sequence of Cyclin-dependent kinase 5 (Homo sapiens) (Q00535 whole entry, looked up): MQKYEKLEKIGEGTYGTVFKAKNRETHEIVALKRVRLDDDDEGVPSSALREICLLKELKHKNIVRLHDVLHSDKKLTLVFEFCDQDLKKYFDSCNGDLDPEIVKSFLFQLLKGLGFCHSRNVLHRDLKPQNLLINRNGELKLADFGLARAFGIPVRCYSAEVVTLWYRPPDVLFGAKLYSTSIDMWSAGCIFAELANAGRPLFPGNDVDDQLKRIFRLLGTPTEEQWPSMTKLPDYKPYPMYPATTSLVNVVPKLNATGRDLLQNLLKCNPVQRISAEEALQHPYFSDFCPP
# [3] = biological target: Mitogen-activated protein kinase kinase kinase kinase 4 (Homo sapiens, UniProt O95819); assay: Inhibition of ZC1/HGK Lys2 labeling site in human A-375 cells at 5 uM by KiNativ Profiling analysis relative to control; assay type: cell-based
# Sequence of Mitogen-activated protein kinase kinase kinase kinase 4 (O95819 2-1239 limits assumed): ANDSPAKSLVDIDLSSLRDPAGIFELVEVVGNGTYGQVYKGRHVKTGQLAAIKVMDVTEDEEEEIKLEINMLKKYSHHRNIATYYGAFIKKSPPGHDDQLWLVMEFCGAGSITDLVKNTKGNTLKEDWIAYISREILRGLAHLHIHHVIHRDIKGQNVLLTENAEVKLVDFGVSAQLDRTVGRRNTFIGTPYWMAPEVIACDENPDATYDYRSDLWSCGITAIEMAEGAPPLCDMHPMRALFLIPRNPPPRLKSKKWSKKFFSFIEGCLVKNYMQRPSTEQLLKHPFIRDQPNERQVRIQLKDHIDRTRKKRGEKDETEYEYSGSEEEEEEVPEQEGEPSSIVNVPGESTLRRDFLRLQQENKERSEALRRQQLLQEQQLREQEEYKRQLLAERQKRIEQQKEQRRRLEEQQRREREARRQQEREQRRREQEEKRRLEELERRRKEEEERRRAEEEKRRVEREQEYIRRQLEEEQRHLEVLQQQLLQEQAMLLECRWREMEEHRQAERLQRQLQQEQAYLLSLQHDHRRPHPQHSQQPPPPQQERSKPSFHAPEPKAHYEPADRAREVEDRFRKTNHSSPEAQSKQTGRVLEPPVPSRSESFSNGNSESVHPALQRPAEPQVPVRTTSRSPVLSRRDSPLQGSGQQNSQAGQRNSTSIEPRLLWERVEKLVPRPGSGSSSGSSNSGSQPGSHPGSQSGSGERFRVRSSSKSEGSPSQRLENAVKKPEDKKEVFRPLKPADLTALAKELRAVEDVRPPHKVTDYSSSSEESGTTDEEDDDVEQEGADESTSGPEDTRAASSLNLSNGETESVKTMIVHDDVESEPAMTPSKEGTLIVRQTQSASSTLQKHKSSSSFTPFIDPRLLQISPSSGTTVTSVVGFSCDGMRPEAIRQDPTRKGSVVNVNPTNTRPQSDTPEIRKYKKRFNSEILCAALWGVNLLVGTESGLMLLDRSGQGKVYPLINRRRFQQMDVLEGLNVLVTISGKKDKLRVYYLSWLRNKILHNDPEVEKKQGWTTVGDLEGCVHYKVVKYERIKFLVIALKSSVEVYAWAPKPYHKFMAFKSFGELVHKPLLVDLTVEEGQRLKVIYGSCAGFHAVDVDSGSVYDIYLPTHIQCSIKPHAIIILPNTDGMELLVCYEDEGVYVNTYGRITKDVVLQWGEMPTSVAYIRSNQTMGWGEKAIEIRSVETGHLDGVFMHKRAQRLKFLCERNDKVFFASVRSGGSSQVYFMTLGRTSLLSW
# [4] = biological target: T1, Dual specificity mitogen-activated protein kinase kinase 6 (Homo sapiens) (UniProt P52564); assay: Inhibition of MAP2K6 Lys1 labeling site in human A-375 cells at 0.5 uM by KiNativ Profiling analysis relative to control; assay type: cell-based
# T1 sequence (whole entry): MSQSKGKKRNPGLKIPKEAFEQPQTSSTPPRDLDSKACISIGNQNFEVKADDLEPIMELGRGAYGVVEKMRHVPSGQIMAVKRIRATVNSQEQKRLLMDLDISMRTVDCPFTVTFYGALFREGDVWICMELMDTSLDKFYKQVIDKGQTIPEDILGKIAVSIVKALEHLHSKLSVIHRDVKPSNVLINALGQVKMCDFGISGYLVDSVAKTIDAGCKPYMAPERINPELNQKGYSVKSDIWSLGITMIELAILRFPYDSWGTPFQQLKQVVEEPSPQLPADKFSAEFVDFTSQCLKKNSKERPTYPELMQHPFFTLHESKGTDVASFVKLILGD
# [5] = Inhibition of […] K2 labeling site in human Huh-7 cells at 1 uM by KiNativ Profiling analysis relative to control; conditions: condition cancer
# [6] = biological target: Microtubule-associated serine/threonine-protein kinase 1 (Homo sapiens) (UniProt Q9Y2H9); assay: Inhibition of MAST1 Lys2 labeling site in human A-375 cells at 0.5 uM by KiNativ Profiling analysis relative to control
# [7] = biological target: Ribosomal protein S6 kinase alpha-5 (Homo sapiens) (UniProt O75582); assay: Inhibition of N-terminal RPS6KA5 kinase domain 1 (unknown origin) at 1 uM by Ambit Kinomescan binding assay relative to control
# Sequence of Ribosomal protein S6 kinase alpha-5 (Homo sapiens) (O75582 whole entry, looked up, the tested form may be a part): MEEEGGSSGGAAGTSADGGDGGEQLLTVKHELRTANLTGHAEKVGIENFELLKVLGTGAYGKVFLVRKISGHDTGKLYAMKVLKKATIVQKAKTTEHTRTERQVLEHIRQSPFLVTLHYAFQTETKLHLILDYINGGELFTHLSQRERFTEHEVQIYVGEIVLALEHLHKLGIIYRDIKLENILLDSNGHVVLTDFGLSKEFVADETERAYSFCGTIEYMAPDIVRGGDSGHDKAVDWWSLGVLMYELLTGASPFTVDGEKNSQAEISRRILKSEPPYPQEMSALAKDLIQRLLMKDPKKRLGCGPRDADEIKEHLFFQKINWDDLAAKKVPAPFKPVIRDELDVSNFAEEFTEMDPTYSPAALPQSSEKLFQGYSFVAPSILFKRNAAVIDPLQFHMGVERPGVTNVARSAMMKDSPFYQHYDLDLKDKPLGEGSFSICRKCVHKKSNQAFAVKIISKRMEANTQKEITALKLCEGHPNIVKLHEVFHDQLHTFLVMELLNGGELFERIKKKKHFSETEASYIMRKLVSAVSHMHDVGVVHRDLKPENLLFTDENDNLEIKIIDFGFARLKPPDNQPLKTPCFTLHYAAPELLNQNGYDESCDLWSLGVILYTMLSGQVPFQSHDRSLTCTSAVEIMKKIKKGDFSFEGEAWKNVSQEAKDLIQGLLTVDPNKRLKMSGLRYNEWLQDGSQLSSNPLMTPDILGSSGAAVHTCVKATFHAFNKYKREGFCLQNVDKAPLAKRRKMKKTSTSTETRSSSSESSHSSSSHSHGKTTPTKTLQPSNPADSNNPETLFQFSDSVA
# [8] = biological target: SRSF protein kinase 3 (Homo sapiens) (UniProt Q9UPE1); assay: Inhibition of SRPK3 (unknown origin) at 1 uM by Ambit Kinomescan binding assay relative to control
# [9] = biological target: Serine/threonine-protein kinase VRK2 (Homo sapiens) (UniProt Q86Y07); assay: Inhibition of VRK2 Lys2 labeling site in human A-375 cells at 0.5 uM by KiNativ Profiling analysis relative to control; assay type: cell-based
# Sequence of Serine/threonine-protein kinase VRK2 (Homo sapiens) (Q86Y07 whole entry): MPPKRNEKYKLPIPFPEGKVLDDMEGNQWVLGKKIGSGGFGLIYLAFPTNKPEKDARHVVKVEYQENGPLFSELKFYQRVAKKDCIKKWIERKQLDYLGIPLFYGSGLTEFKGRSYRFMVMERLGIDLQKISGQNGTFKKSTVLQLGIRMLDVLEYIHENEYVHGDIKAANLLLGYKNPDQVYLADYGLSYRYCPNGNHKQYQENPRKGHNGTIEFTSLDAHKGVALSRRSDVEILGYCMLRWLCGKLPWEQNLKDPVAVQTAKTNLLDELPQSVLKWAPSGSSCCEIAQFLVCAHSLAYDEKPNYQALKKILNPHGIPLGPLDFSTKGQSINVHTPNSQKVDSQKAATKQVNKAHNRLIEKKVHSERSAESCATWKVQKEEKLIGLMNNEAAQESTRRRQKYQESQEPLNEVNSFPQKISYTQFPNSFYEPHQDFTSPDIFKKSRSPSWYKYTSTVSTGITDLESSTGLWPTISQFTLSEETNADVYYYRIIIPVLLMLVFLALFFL
# [10] = biological target: Serine/threonine-protein kinase B-raf (Homo sapiens, UniProt P15056); assay: Inhibition of BRAF Lys2 labeling site in human A-375 cells at 0.05 uM by KiNativ Profiling analysis relative to control; assay type: cell-based
# [11] = biological target: Mitogen-activated protein kinase kinase kinase 10 (Homo sapiens) (UniProt Q02779); assay: Inhibition of MLK2 (unknown origin) at 1 uM by Ambit Kinomescan binding assay relative to control; values are per cent of control
# [12] = biological target: Serine/threonine-protein kinase Nek3 (Homo sapiens) (UniProt P51956); assay: Inhibition of NEK3 (unknown origin) at 1 uM by Ambit Kinomescan binding assay relative to control; values are per cent of control
# [13] = biological target: 3-phosphoinositide-dependent protein kinase 1 (Homo sapiens) (UniProt O15530); assay: Inhibition of PDPK1 (unknown origin) at 1 uM by Ambit Kinomescan binding assay relative to control; values are per cent of control
# Sequence of 3-phosphoinositide-dependent protein kinase 1 (Homo sapiens) (O15530 whole entry): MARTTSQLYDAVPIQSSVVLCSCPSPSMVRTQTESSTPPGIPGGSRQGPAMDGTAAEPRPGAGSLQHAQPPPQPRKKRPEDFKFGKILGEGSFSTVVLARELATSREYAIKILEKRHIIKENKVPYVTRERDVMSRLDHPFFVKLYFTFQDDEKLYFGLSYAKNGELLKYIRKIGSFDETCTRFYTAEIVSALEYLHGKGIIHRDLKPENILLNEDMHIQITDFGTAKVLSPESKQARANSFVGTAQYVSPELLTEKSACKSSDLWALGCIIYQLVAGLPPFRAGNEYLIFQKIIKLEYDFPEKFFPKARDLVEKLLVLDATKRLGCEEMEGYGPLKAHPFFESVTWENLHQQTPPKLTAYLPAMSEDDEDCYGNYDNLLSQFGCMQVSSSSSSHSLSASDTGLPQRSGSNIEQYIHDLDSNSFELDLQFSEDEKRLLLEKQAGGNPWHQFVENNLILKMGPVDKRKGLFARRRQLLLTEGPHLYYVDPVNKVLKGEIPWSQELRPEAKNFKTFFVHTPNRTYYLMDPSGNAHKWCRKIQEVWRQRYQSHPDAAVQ
# [14] = tested on: Tyrosine-protein kinase ABL1 (Homo sapiens), P00519 [F317L]; assay: Inhibition of phosphorylated ABL1 F317L mutant (unknown origin) at 1 uM by Ambit Kinomescan binding assay relative to control; values are per cent of control
# [15] = biological target: 5'-AMP-activated protein kinase catalytic subunit alpha-2 (Homo sapiens) (UniProt P54646); assay: Inhibition of AMPKa2 Lys1 labeling site in human Huh-7 cell lysate at 1 uM by KiNativ Profiling analysis relative to control; assay type: subcellular
# [16] = biological target: Serine/threonine-protein kinase 10 (Homo sapiens) (UniProt O94804); assay: Inhibition of LOK Lys2 labeling site harbouring DLKAGNVLMTLEGDIR in human Huh-7 cell lysate at 1 uM by KiNativ Profiling analysis relative to control; assay type: subcellular
# [17] = biological target: Putative phosphatidylinositol 4-kinase alpha-like protein P2 (Homo sapiens) (UniProt A4QPH2); assay: Inhibition of PI4KAP2 ATP labeling site in human Huh-7 cell lysate at 1 uM by KiNativ Profiling analysis relative to control; assay type: subcellular
# [18] = biological target: Serine/threonine-protein kinase PLK1 (Homo sapiens) (UniProt P53350); assay: Inhibition of PLK1 Lys2 labeling site harbouring VIHRDLKLGNLFLNEDLEVK in human Huh-7 cell lysate at 1 uM by KiNativ Profiling analysis relative to control; assay type: subcellular
# Sequence of Serine/threonine-protein kinase PLK1 (Homo sapiens) (P53350 whole entry): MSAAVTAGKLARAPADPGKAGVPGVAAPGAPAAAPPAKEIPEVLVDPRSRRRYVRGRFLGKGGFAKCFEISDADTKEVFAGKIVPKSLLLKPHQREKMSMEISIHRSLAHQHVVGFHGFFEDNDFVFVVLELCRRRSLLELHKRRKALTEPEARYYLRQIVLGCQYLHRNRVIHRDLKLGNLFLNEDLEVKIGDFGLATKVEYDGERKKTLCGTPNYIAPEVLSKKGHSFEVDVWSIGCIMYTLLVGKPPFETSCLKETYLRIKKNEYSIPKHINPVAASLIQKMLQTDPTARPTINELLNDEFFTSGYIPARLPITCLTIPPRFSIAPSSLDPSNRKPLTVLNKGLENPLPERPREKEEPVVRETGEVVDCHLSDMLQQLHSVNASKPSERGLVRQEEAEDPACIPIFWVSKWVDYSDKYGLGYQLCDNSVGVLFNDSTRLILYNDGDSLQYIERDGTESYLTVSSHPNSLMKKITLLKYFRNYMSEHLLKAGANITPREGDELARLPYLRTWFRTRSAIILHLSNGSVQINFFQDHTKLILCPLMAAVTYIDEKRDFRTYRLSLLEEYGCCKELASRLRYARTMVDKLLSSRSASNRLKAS
# [19] = biological target: Mitogen-activated protein kinase 8 (Homo sapiens, UniProt P45983); assay: Inhibition of JNK1 Lys2 labeling site in human Huh-7 cells at 1 uM by KiNativ Profiling analysis relative to control; assay type: cell-based
# [20] = biological target: Serine/threonine-protein kinase MARK2 (Homo sapiens) (UniProt Q7KZI7); assay: Inhibition of MARK2 Lys2 labeling site harbouring DLKAENLLLDADMNIK in human Huh-7 cells at 1 uM by KiNativ Profiling analysis relative to control; assay type: cell-based
# Sequence of Serine/threonine-protein kinase MARK2 (Homo sapiens) (Q7KZI7 whole entry): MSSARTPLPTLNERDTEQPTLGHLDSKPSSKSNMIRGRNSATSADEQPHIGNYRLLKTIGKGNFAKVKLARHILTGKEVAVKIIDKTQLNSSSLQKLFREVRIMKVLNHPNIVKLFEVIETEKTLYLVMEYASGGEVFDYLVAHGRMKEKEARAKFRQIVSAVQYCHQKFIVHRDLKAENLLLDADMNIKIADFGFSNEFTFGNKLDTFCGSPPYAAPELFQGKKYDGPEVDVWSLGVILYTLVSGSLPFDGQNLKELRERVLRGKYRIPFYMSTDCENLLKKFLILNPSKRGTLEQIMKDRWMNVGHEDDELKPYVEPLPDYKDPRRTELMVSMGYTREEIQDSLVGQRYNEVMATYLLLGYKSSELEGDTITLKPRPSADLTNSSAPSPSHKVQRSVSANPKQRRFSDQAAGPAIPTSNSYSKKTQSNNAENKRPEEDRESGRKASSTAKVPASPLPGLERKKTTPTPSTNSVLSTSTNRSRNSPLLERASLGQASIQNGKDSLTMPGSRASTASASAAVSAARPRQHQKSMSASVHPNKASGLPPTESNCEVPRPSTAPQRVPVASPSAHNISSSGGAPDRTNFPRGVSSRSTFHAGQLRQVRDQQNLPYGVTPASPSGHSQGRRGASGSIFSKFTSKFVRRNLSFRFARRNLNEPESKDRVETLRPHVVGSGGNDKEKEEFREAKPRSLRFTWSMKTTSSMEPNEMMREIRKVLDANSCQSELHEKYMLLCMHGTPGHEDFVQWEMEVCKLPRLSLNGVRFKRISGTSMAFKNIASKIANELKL
# [21] = biological target: Serine/threonine-protein kinase PLK1 (Homo sapiens) (UniProt P53350); assay: Inhibition of PLK1 Lys2 labeling site in human Huh-7 cells at 1 uM by KiNativ Profiling analysis relative to control; assay type: cell-based
compound,measurement,setting,value
CCN1CCN(Cc2ccc(NC(=O)c3ccc(C)c(Oc4ccnc5[nH]ccc45)c3)cc2C(F)(F)F)CC1,Cmax,[1],396 ng/mL
same,inhibition,RAW,Dose-Dependent Effect
same,inhibition,[2],19%
same,inhibition,[3],92.7%
same,inhibition,[4],4.5%
same,inhibition at 1 µM,[5],-16%
same,inhibition,[6],16.1%
CCN1CCN(Cc2ccc(NC(=O)c3ccc(C)c(/C=C/c4cnc5[nH]ccc5c4OC)c3)cc2C(F)(F)F)CC1,inhibition,[7],62%
same,inhibition,[8],37%
same,inhibition,[9],28.5%
same,inhibition,[10],29.6%
same,residual activity,[11],53%
same,residual activity,[12],79%
same,residual activity,[13],100%
same,percent of control,[14],3.4%
CNc1cc(Oc2cc(C(=O)Nc3cc(N4CCN(C)CC4)cc(C(F)(F)F)c3)ccc2C)ncn1,inhibition,[15],8.7%
same,inhibition,[16],-8.9%
same,inhibition,[17],2%
same,inhibition,[18],10.8%
same,inhibition,[19],14.5%
same,inhibition,[20],19.4%
same,inhibition,[21],1.3%

# Reference: ChEMBL document CHEMBL5696442, “Discovery of type II inhibitors of TGFβ-activated kinase 1 (TAK1) and mitogen-activated protein kinase kinase kinase kinase 2 (MAP4K2)” (J Med Chem, 2015)
